The source made the active and inactive calls.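 Rule for the calls, unless noted: active = visually confirmed hit in the image check and inhibition above 20%; inconclusive = visually confirmed hit but inhibition not above 20%; inactive = no visual hit in the image check.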

The source of these data is PubChem BioAssay.

A short description of assay [1]: inhibitors of TNFa-induced NFkB p65 translocation, primary screen, imaging, HUVEC, MLSMR starter and 10KST1 sets (AID 438;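 active = inhibition above 20% together with a positive visual image hit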;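 note: compound added about 3h40 before a 20 min TNFalpha stimulation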;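 for inhibition: signal is the nuclear over cytoplasmic p65 intensity ratio per well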). The settings on record: HUVEC TNFa-induced p65 nuclear translocation; cell count: measured here: nuclei count (cytotoxicity indicator), at 2.08 µM; inhibition: at 2 µM, stronger effect = higher value, 0% TNFa-plus-vehicle, 100% no-TNFa wells.
Assay [2] is described as follows: endothelial E-selectin expression blockers – imaging, HUVEC, immunofluorescence, MLSMR starter and 10KST1 sets, primary screen (AID 487).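 For inhibition: signal is fraction of cell area covered by stained E-selectin grains.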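 For nuclei count: 100% = median nuclei count of all wells on the same plate.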 The settings on record: HUVEC TNFalpha-induced E-selectin immunofluorescence imaging, at 2 µM; inhibition: stronger effect = higher value; nuclei count: measured here: cell number, toxicity.
Assay [3] can be described thus: Primary imaging screen for DUSP6 inhibitors that restore phospho-Erk in transfected HeLa cells, chemical complementation (AID 609;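 active = compounds giving at least 50% inhibition in the cell-based MKP-3 phosphatase rescue imaging test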;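 for inhibition: phospho-Erk level distribution per well compared with pooled transfected vehicle control wells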). The settings on record: HeLa MKP-3 transfected, phospho-Erk imaging KS statistic, at 10 µM, cells stimulated with TPA for 15 min.
The target of assay [4] is Dual specificity protein phosphatase 6 (Homo sapiens) (UniProt Q16828). Described as above. The settings on record: HeLa MKP-3 transfected, phospho-Erk imaging KS statistic; at 10 µM; stronger effect = higher value; cells stimulated with TPA for 15 min.
Assay [5] has as its target Voltage-gated potassium channel subunit beta-2 (Rattus norvegicus) (UniProt P62483). As to the kind of experiment: inhibitors of rat Kvbeta2 reductase activity – biochemical, NADPH fluorescence, primary screen (AID 622;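 active = fluorescence slope higher than the sample average by over 3 SD, cut at about -0.22 in these data, passing the limit was not always enough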;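 note: slope of raw intensity against log time taken from 70 to 1610 s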). The settings on record: recombinant KvBeta, 4-cyanobenzaldehyde reduction, at 10 µM, stronger effect = higher value.
Assay [6] shares this target. As to the kind of experiment: enhancers of rat Kvbeta2 NADPH turnover – biochemical, NADPH fluorescence, primary screen (AID 623;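 active = NADPH fluorescence slope more negative than the mean of all samples by about 3 SD, 99.7% confidence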;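 note: fluorescence intensity change per second fitted from 20 to 320 s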). The settings on record: Recombinant KvBeta, NADPH fluorescence decrease slope, 10 min; at 10 µM; stronger effect = lower value.
In assay [7] the target is Alpha-2C adrenergic receptor (Homo sapiens) (UniProt P18825). The experiment in a line: compounds altering alpha2C-coupled GIRK flux – cell-based, HEK293 alpha2C/GIRK1/2, thallium flux, primary screen (AID 624;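 active = fluorescence slope after compound addition differing from the mean of all screened samples at 99.7% confidence, in either direction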;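 note: slope of fluorescence ratio to pre-addition baseline per second over 15 to 24 s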). The settings on record: thallium flux BTC fluorescence, at 10 µM, actives lie on both sides.
Assay [8] in a line: inhibitors of larval lipid processing in zebrafish, primary screen, whole organism, PED6 fluorescence, gall bladder and intestine (AID 686;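 active = a full or partial loss of lipid-probe fluorescence in the fish gall bladder, intestine or both, judged by eye; inactive = no fluorescence loss, or compound toxic to the fish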;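 note: larvae 5 to 7 days old with five fish per well; signal comes from phospholipase A2 cleavage of quenched PED6 carried via bile; overnight exposure to compound and PED6 before scoring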). The settings on record: Zebrafish larvae PED6 lipid processing, fluorescence scoring; screened at 20 µM (by protocol). The procedure, abridged:
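Also added: quenched phospholipase substrate PED6, 100 nM final, ingested by larvae; System: zebrafish larvae, 5-7 d; Quantity: 5 larvae per well; Compound: 20 µM single dose; Schedule: overnight compound and PED6 incubation; Read-out: visual per-well fluorescence inhibition score; Measured by: By-eye fluorescence microscopy; Medium: E3.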

Assay [9] can be described thus: loss of swimming-algae plug formation – whole organism, Chlamydomonas reinhardtii, WT vs cilia-less mutant, absorbance, 96-well, primary screen (AID 463189;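 active = inhibition at or above 50% relative to wild type and mutant plate controls; inactive = inhibition below 50%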;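 note: 0% = wild type cc124 cells in DMSO and 100% = ciliumless bld1 mutant cells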). The settings on record: Chlamydomonas reinhardtii gravitaxis, OD600 absorbance, 2 days; at 10 µM; stronger effect = higher value.
Setting [10] is: measured here: cell density z-score.
Where [11] appears, read: measured here: nuclear c-Myc green intensity z-score.
[12] abbreviates: measured here: nuclear pErk red intensity z-score, stronger effect = higher value.

Alpha-2C adrenergic receptor (Homo sapiens), sequence (P18825 whole entry, looked up): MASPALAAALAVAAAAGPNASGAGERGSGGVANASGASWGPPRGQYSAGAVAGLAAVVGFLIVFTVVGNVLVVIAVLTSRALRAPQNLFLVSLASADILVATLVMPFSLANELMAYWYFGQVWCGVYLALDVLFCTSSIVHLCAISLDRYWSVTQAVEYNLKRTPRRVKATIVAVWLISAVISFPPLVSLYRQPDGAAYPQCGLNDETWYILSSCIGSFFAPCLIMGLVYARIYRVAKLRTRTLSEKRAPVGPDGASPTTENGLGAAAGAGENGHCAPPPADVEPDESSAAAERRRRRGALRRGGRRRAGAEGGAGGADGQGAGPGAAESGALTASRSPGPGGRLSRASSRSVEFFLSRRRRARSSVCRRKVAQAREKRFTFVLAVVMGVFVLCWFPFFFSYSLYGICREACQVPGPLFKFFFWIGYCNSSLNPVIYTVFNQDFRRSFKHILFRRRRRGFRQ
Voltage-gated potassium channel subunit beta-2 (Rattus norvegicus), sequence (P62483 whole entry, looked up): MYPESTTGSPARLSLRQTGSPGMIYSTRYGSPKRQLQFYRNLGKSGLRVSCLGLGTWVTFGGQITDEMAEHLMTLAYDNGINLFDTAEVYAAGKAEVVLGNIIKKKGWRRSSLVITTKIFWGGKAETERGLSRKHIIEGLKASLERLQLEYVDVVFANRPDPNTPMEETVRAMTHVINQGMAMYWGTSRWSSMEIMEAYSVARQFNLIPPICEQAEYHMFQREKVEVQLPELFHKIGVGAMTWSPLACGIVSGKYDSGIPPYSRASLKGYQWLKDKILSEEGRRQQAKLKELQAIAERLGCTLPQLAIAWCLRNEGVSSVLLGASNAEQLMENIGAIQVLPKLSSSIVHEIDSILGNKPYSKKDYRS
Dual specificity protein phosphatase 6 (Homo sapiens), sequence (Q16828 whole entry, looked up): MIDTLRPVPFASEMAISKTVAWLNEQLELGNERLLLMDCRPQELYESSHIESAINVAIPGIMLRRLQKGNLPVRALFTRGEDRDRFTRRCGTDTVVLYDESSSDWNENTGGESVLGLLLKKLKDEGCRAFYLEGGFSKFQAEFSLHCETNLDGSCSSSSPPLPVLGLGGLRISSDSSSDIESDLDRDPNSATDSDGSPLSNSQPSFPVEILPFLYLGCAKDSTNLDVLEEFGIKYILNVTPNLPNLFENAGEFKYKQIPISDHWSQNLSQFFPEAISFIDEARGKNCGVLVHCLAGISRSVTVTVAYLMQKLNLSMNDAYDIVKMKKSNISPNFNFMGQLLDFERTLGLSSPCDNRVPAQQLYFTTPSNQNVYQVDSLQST

With `N#Cc1nc(-c2ccc(Cl)cc2)oc1N1CCCCC1`, the cell count in [1] was found to be 424. Besides, the inhibition in assay [1] was -5.8% (inactive); in assay [2] it was -41.2% (inactive); in assay [4], 9.61% (inactive); in [9], 20% (inactive). Further, the nuclei count in [2] worked out at 138%. Further, the z-score is -0.0904 in assay [3] (setting [10]), -0.228 in [3] (setting [11]) and 0.966 in assay [3] (setting [12]). The fluorescence slope in assay [5] was -0.394 (inactive). Besides, the NADPH fluorescence slope in assay [6] was -1.7e-05 (inactive). Further, in [7], the slope was 0.00666 (inactive). The molecule was classed as inactive in [8].
In the case of `CCOC(=O)CSc1nc2ccccc2c(=O)n1C`, the cell count in assay [1] is 636. Besides, the inhibition is -9.5% (inactive) in assay [1], -24.4% (inactive) in assay [2], -5.89% (inactive) in assay [4] and -11.1% (inactive) in [9]. The nuclei count in assay [2] was found to be 170%. The values for the z-score in assay [3] (setting [10]), in [3] (setting [11]) and in assay [3] (setting [12]) were -0.479, 1.67 and 1.83, respectively. The fluorescence slope in assay [5] is -0.523 (inactive). For the same molecule, the NADPH fluorescence slope in assay [6] was -3.8e-05 (inactive). For the same molecule, the slope in assay [7] was 0.00573 (inactive). Further, the call in assay [8] was inactive.
`CCN(CC)CCCN1C(=O)C(O)=C(C(=O)c2ccc(C)o2)C1c1ccc(C)o1` (stereo unspecified): the cell count in [1] is 581. Further, the inhibition in assay [1] is -17.5% (inactive); in assay [2], -104% (inactive); in assay [4], -2.47% (inactive); in assay [9], 4.2% (inactive). Besides, in assay [2], the nuclei count was found to be 153%. The z-score in assay [3] (setting [10]) was found to be 0.106; in assay [3] (setting [11]), 0.341; in [3] (setting [12]) it was 0.337. The fluorescence slope in [5] is -0.485 (inactive). Moreover, in assay [6], the NADPH fluorescence slope is -5.2e-05 (inactive). The slope in assay [7] is 0.00555 (inactive). Further, in assay [8], the result was inactive.
For `CCOC(=O)c1c(C)cccc1OCC(N)=O`, the cell count in assay [1] was 638. Moreover, the inhibition in assay [1] is -2.3% (inactive); in [2], 13.5% (inactive); in [4], -0.159% (inactive); in assay [9] it was -5.84% (inactive). Further, the nuclei count in [2] came to 175%. Further, the results for the z-score in assay [3] (setting [10]), in assay [3] (setting [11]) and in assay [3] (setting [12]) were -0.228, -0.623 and 1.22, respectively. In assay [5], the fluorescence slope is -0.487 (inactive). For the same molecule, the NADPH fluorescence slope in [6] is -0.000164 (inactive). In addition, the slope in assay [7] is 0.0049 (inactive). For the same molecule, the molecule was called inactive in assay [8].
Turning to `CC(=O)c1cc(CN2CCCCC2)cc(OC(C)C)c1`, the cell count in assay [1] worked out at 667. Also, the inhibition in [1] is -6.7% (inactive); in [2] it was -53.2% (inactive); in assay [4], -3.98% (inactive); in assay [9] it was 10.4% (inactive). Besides, in assay [2], the nuclei count was determined as 172%. Further, the z-score is 0.66 in assay [3] (setting [10]), -1.57 in assay [3] (setting [11]) and 1.24 in [3] (setting [12]). Also, the fluorescence slope in assay [5] is -0.505 (inactive). In [6], the NADPH fluorescence slope was -5.3e-05 (inactive). For the same molecule, the slope in assay [7] was 0.00431 (inactive). Moreover, the outcome in assay [8] was inactive.
With `Nc1ccc2oc3ncccc3c(=O)c2c1`, the cell count in assay [1] amounted to 518. In addition, the inhibition is -0.6% (inactive) in assay [1], -52.6% (inactive) in assay [2], 22.3% (inactive) in [4] and -10.9% (inactive) in [9]. Moreover, in [2], the nuclei count worked out at 172%. The z-score in assay [3] (setting [10]) is 1.1; in assay [3] (setting [11]), -0.546; in assay [3] (setting [12]), -0.617. The fluorescence slope in [5] was -0.511 (inactive). For the same molecule, the NADPH fluorescence slope in assay [6] was -2.4e-05 (inactive). The slope in [7] is 0.00436 (inactive). In assay [8], the result was inactive.
Take `Oc1ccc(C=Nc2ccc3ncccc3c2)c(O)c1`: the cell count in assay [1] came out at 490. Moreover, the inhibition is -5.8% (inactive) in [1], -113% (inactive) in assay [2], 3.66% (inactive) in [4] and -13.6% (inactive) in assay [9]. Besides, the nuclei count in assay [2] was 117%. Also, the results for the z-score in assay [3] (setting [10]), in assay [3] (setting [11]) and in [3] (setting [12]) were 1.18, -0.733 and -0.981, respectively. The fluorescence slope in assay [5] was -0.477 (inactive). The NADPH fluorescence slope in assay [6] is -3.5e-05 (inactive). Further, the slope in assay [7] is 0.00388 (inactive). Also, the outcome in assay [8] was inactive.
For the molecule `Cn1nccc1C(=O)Nc1ccccc1C(=O)O`, the cell count in assay [1] was 640. Also, the inhibition in assay [1] was -1.2% (inactive); in assay [2], 16% (inactive); in assay [4], 11.4% (inactive); in [9], 15.5% (inactive). In assay [2], this molecule displayed a nuclei count of 170%. The values for the z-score in assay [3] (setting [10]), in [3] (setting [11]) and in assay [3] (setting [12]) were 1.93, -0.909 and -0.448, respectively. The fluorescence slope in [5] is -0.449 (inactive). In assay [6], the NADPH fluorescence slope was -0.000369 (inactive). Further, the slope in assay [7] is 0.00518 (inactive). In addition, the molecule was classed as inactive in assay [8].
Turning to `O=C(Cc1cscn1)c1ccc(O)cc1O`, the cell count in assay [1] was determined as 564. Also, the inhibition is -6% (inactive) in assay [1], -143% (inactive) in assay [2], 11.9% (inactive) in assay [4] and 8.71% (inactive) in [9]. The same molecule showed a nuclei count in assay [2] of 147%. The z-score is 1.34 in assay [3] (setting [10]), -0.975 in [3] (setting [11]) and -0.882 in [3] (setting [12]). Further, in [5], the fluorescence slope was -0.544 (inactive). For the same molecule, the NADPH fluorescence slope in assay [6] was -5.6e-05 (inactive). In addition, in assay [7], the slope is 0.00473 (inactive). In addition, in [8], the molecule was classed as inactive.
For `COc1cccc2c(=O)c(SC(F)(F)C(F)C(F)(F)F)c(C)[nH]c12` (stereo unspecified), in assay [1], the cell count worked out at 311. Further, the inhibition in assay [1] is -0.8% (inactive); in [2], -14.2% (inactive); in assay [4], -2.91% (inactive); in assay [9], -12.2% (inactive). Besides, the nuclei count in [2] was found to be 105%. The z-score was 0.112 in [3] (setting [10]), 2.52 in assay [3] (setting [11]) and -0.995 in assay [3] (setting [12]). In addition, in assay [5], the fluorescence slope was -0.393 (inactive). Also, in [6], the NADPH fluorescence slope was -3e-05 (inactive). Further, the slope in assay [7] is 0.00581 (inactive). The result in assay [8] was inactive.
Consider `CCOC(=O)C1=C(C)NC(=O)NC1c1ccc2c(c1)OCO2` (stereo unspecified), for which, in assay [1], the cell count was determined as 603. Further, the inhibition is -9.5% (inactive) in [1], -11.9% (inactive) in [2], -13.3% (inactive) in assay [4] and -6.75% (inactive) in assay [9]. The same molecule returned a nuclei count in assay [2] of 154%. The z-score in assay [3] (setting [10]) is 0.562; in [3] (setting [11]), 0.385; in [3] (setting [12]), -0.648. The fluorescence slope in assay [5] was -0.387 (inactive). Besides, the NADPH fluorescence slope in assay [6] is -7.4e-05 (inactive). For the same molecule, the slope in assay [7] was 0.00581 (inactive). In addition, in assay [8], the outcome was inactive.
As for `N/C(CCN1CCOCC1)=N/O`, the cell count in [1] was 570. In addition, the inhibition in [1] is -20.6% (inactive); in assay [2], 11.7% (inactive); in assay [4], 22.7% (inactive); in assay [9], 17.7% (inactive). This molecule showed a nuclei count in [2] of 147%. Also, the z-score was 0.759 in [3] (setting [10]), -0.712 in [3] (setting [11]) and 0.254 in assay [3] (setting [12]). Moreover, the fluorescence slope in assay [5] is -0.445 (inactive). Further, the NADPH fluorescence slope in assay [6] was -1.6e-05 (inactive). The slope in [7] was 0.00517 (inactive). Besides, the call in assay [8] was inactive.

By inhibition is commonly meant the drop in the measured response relative to a control, in per cent.
